# RAM inhibit – inhibitors of the yeast RAM network, primary screen, dse1pr::URA3 reporter, 5-FOA selection | S. cerevisiae dse1pr::URA3 reporter, 5-FOA growth OD615, 2 d; analog-sensitive cbk1-as2 kinase mutant strain | inhibition, % at 50 µM | 190,000 compounds, 1.8% hits | AID 868, 2007;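 active = inhibition above a set limit, 3 SD over mean compound inhibition, cut at about 8.4% in these data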;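 note: 0% = DMSO-only wells with no growth and 100% = 10 µM 1-NA-PP1 full growth; inhibition rescues growth on 5-FOA so higher OD means more RAM inhibition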
# Measles CPE – compounds protecting cells from measles virus cytopathic effect, primary screen, measles RdRp inhibitor project, single point, MLSMR library, absorbance; Measles virus-infected cells, CPE protection; protection (pct of control), % at 4 µM; 140,000 compounds, 1.5% hits; in the data active = protection mostly above about 24%, no sharp cut-off; inactive = mostly below about 26%
# WT yeast gro inh – growth inhibition of WT strain, primary screen, mitochondrial fusion inhibitor project, WT and mutant strains, chemical genetic; mitochondrial fusion phenotypic screen; inhibition, % at 10 µM; 190,000 compounds, 2.1% hits; AID 1362, 2008; in the data active = inhibition above about 58%; tested in S. cerevisiae
# Yeast growth inh – growth inhibitors of yeast BB579 in restrictive medium, primary screen, yeast lifespan-shortening project, S. cerevisiae; inhibition, % at 10 µM; AID 804, 2007; OD615, 48 h; 140,000 compounds, 0.51% hits;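 active = inhibition above a set limit, 3 SD over the mean compound inhibition, cut at about 44% in these data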
#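 Test system: S. cerevisiae DeaD strain BB579 yeast; Medium: restrictive CSMM-D medium; Compound: one dose, 10 µM compound with 0.25% DMSO; Incubation: 4 h cell preincubation, 48 h compound exposure, 30 °C humidified; Signal: OD at 615 nm; Benchmarks: amphotericin B at 10 µg/mL as positive control.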
# DAT uptake mod – changed hDAT dopamine uptake under cocaine IC80, either direction, primary screen, cocaine antagonist project, cell-based, LLC-PK1 hDAT, [14C]-dopamine uptake, MLSMR | Sodium-dependent dopamine transporter (Homo sapiens), Q01959 | LLC-PK1 hDAT cells, [14C]-dopamine uptake with cocaine IC80; actives deviate in either direction | 110,000 compounds, 1.3% hits | B-score at 10 µM;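 active = Z score or B-score, a plate-position-corrected score, falls beyond the plate's 99.7% confidence bounds, in either direction; inactive = both scores lie inside the 99.7% bounds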;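 note: scored against the spread of the other compound wells on the same plate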
# Target sequence (Q01959 whole entry, looked up): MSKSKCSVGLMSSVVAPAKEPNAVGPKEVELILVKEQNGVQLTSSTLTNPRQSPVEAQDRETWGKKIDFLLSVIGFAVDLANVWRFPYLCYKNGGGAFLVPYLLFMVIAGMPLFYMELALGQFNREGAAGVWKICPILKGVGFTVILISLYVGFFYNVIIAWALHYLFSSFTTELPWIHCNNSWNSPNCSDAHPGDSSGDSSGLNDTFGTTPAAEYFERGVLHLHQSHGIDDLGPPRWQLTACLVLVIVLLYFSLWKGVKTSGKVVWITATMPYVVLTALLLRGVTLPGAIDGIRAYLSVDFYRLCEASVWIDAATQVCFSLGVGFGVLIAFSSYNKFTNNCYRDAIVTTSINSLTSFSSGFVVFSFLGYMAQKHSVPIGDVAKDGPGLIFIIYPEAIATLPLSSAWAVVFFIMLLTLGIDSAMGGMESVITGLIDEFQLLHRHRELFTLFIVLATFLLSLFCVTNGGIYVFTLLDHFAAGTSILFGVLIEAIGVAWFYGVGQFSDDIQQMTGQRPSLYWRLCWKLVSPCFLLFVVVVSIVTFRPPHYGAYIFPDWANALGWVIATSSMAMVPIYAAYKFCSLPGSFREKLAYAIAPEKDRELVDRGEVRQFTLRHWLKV
# Yeast life ext – compounds extending yeast replicative lifespan, primary screen, S. cerevisiae, OD615 | S. cerevisiae growth with nicotinamide; deaD strain in restrictive glucose medium | inhibition of the nicotinamide effect, % at 10 µM | 130,000 compounds, 0.68% hits;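 active = inhibition above a set limit, placed 3 SD over the median of all compounds, cut at about 26% in these data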;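 note: 0% = nicotinamide-treated wells and 100% = cells grown without nicotinamide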
#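 Measured by: optical density (absorbance) at 615 nm; System: modified budding yeast, DeaD strain; Medium: restrictive CSMM-D dextrose medium; Timing: 4 h preincubation then 48 h treatment at 30 °C.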
# Numbers without * were called inactive; . = no result given. This is a sample that favours compounds with a hit; in the whole collection about 6.1% have one here.
SMILES,RAM inhibit,Measles CPE,WT yeast gro inh,Yeast growth inh,DAT uptake mod,Yeast life ext
O=C(CCN1C(=O)c2ccccc2C1=O)Nc1ccc(-c2nc3ccccc3s2)cc1,8.9*,.,3,-21,.,1
O=C(CN1C(=O)C2CC=CCC2C1=O)NC1CCCc2ccccc21 (stereo not given),0,7,1,-27,0.84,-2
Oc1ccc(NCc2ccccc2OCc2ccccc2)cc1,1,41*,4,-31,.,12
COc1ccc(COc2cc(-c3cccc(OC)c3)nc3ccc(NC(=O)c4ccc(OC)cc4)cc23)cc1,6,27,-6,-47,-0.4,1
COC(=O)c1c(O)cc(C(C)(C)C)n(-c2ccccc2)c1=O,4,15,13,-10,.,-2
Cc1ccc(NC(=S)Nc2ccc(Cl)c(Cl)c2)c(OC(F)F)c1,-2,2,80*,85*,.,-8
COc1ccc(C(c2nnnn2C2CCCC2)N2CCC(C)CC2)cc1 (stereo not given),1,5,2,-15,-3*,0
Cc1nc(SCc2ccccc2F)c2cnn(-c3ccccc3)c2n1,11*,.,21,.,.,.
CC(C)c1ccc(/C=C/c2ccc(=O)n(C)n2)cc1,-2,.,15,.,.,.
Cc1ccc(C)c(NC(=O)C2C(c3ccccc3)C2(Cl)Cl)c1 (stereo not given),3,18,10,-24,0.61,-5
O/N=C/c1cc(Br)ccc1OCc1ccc(F)cc1,.,.,.,.,1.3,.
CCCC(=O)C1C(=O)CC(C)(C)C(c2cc(C)no2)C1=O (stereo not given),0,4,13,-48,0.46,56*
CN(C[C@H](Cc1ccccc1)N(CCN(CCc1ccccc1)N=O)N=O)N=O,3,.,-9,.,1,.
COCCNC(=O)c1cc2cc(Cl)cc(Cl)c2oc1=O,4,.,-11,.,.,.
O=C(CCc1nnc(COc2ccccc2)o1)NCCc1cccs1,-1,.,15,.,.,.
COc1cccc(/C=C/C(=O)Oc2ccc(C(=O)c3ccc(F)cc3)cc2)c1,8.7*,26,-8,-21,.,3
S=C(NCCc1ccccc1)N1CCc2ccccc2C1,2,.,71*,.,.,.
COCCN=c1scc(-c2ccccc2)n1/N=C/c1c[nH]c2ccccc12,-1,.,79*,5,.,-4
COc1ccc(C)cc1NC(=O)c1ccccc1NS(=O)(=O)c1ccc(Cl)s1,5,.,84*,.,.,.
COC(=O)c1ccc(CSc2cc(C)c3cccc(C)c3n2)o1,8.5*,.,12,.,.,.
Cc1cccc(Nc2nc(-c3ccccn3)cs2)n1,-1,2,6,100*,0.85,-25
COc1ccc(CNC(=O)c2csc(Cc3ccc(OC)cc3)n2)cc1,3,6,15,-69,1.5,-2
Cc1ccc(NC(=O)C(C)Sc2nnc(-c3cccnc3)n2-c2ccccc2)cc1 (stereo not given),2,5,2,-73,2.1,-9
CCOc1ccc(OCCCCNCCN)cc1,4,5,-8,-79,.,-5
Fc1ccc2nc(Nc3nc4cc5c(cc4s3)OCO5)sc2c1,9.2*,31,22,-8,.,-1
SMILES,RAM inhibit,Measles CPE,WT yeast gro inh,Yeast growth inh,DAT uptake mod,Yeast life ext
Cc1ccc(NC(=O)CC(O)(C(F)(F)F)C(F)(F)F)c(Br)c1,1,5,-2,-54,-3*,-5
O=[N+]([O-])c1ccc(-c2nc3ccc([N+](=O)[O-])cc3[nH]2)cc1,1,8,13,-38,0.59,-19
Cc1ccccc1CN1CCN(S(=O)(=O)c2ccc(F)cc2)CC1,1,3,28,-39,-0.17,-3
Cc1ccc(C(=O)N2CCN(c3ccccc3Cl)CC2)cc1[N+](=O)[O-],1,.,76*,.,.,.
CC(C)n1c(SCC(=O)N2CCCC2)nc2c1c(=O)n(C)c(=O)n2C,-1,33*,-3,-40,-0.016,-8
CCOc1ccccc1NC1=C(Cl)C(=O)N(Cc2ccccc2)C1=O,11*,28,.,-17,0.16,-5
Cc1ccc(SCC(=O)NC(=O)Nc2ccc3c(c2)OCCO3)cc1C,5,6,1,-41,.,8
Nc1nc(SCn2nnc3ccccc3c2=O)n[nH]1,0,.,-1,.,.,.
Cc1cc(=O)[nH]c(-n2nc(C)cc2C)n1,-1,5,10,81*,-0.87,-26
COc1ccccc1NC(=S)NCCc1ccc(F)cc1,-1,.,8,.,.,.
CCCc1[nH]nc2c1C(c1ccc(OC(=O)N3CCOCC3)c(OC)c1)C(C#N)=C(N)O2 (stereo not given),2,8,19,-22,1.7,-3
Cc1ccc(-c2csc3ncnc(N4CCN(C(=O)c5ccccc5)CC4)c23)cc1,0,2,-14,-63,2.2,29
COc1ccc(NC(=O)/C(Cl)=C(/Cl)S(=O)Cc2ccccc2Cl)cn1 (stereo not given),2,.,92,.,.,.
CCCCn1[nH]c(-c2ccccc2)cc1=O,0,6,-18,-22,.,32*
CCC(C)OC(=O)C1=C(C)NC2=C(C(=O)C(C(=O)OC)C(C)C2)C1c1ccc(N(C)C)cc1 (stereo not given),2,58*,-5,-22,1,-17
CCCSc1cc(N2CCOCC2)nc(-c2ccccc2Cl)n1,2,7,-9,35,-0.2,-2
COc1ccc(-c2nsc3c(N4CCCCC4C)ncnc23)cc1 (stereo not given),8,.,75*,.,.,.
CC1Cc2ccccc2N1c1ncnc2c1nnn2Cc1ccccc1 (stereo not given),2,14,65*,-65,-0.32,-14
O=S(=O)(Nc1nc2ccccc2nc1Cl)c1ccc2ccccc2c1,6,5,-9,-31,.,41*
COc1ccc(-c2c(C(C)=O)c(C)nc3sc4c(=N)n(N)cnc4c23)cc1,1,4,-5,-19,.,8
CCC(=O)Nc1ccccc1C(=O)OCC(=O)c1ccc2ccccc2c1,10*,17,27,-69,-1.2,-10
Cc1ccc(CN2CCN(C/C=C/c3ccc(F)cc3)CC2CCO)o1 (stereo not given),-1,.,-4,.,.,.
Cn1c(CN2CCN(c3ccc(Cl)cc3)CC2)nc2ccccc21,-1,3,17,-34,0.87,-13
CCOC(=O)C(C)n1nc(/C=C/c2ccc(OC)cc2)ccc1=O (stereo not given),2,.,8,.,.,.
Cc1ccc(NC(=O)CS(=O)CC(=O)N(C(C)C(=O)NC2CCCCC2)C(C)(C)C)cc1 (stereo not given),0,.,-3,.,.,.
O=C(Nc1ccccc1)c1cc(-c2ccccc2Cl)no1,2,12,-4,-17,-0.0038,-20
CCCC(C)n1[nH]c(=O)cc1N (stereo not given),3,4,-4,-22,-2.8*,-2

# Screens: PubChem BioAssay, several laboratories
